Experimental data as given in ChEMBL document CHEMBL3596166, “Bisabolane-Type Sesquiterpenoids from the Whole Plant of Parasenecio rubescens” (J Nat Prod, 2015).

Tests used:
Escherichia coli = test: Antibacterial activity against Escherichia coli assessed as growth inhibition at 200 ug/ml after 24 hrs by paper disk diffusion method; type: functional; settings: read-out: DIZ
In short: (§1)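 Paper disk diffusion. About 0.1 mL of sample at 200 μg/mL applied to a 6 mm paper disk, air-dried, then placed on the inoculated culture dish and incubated 24 h at 37 °C. Read-out is inhibitory zone diameter (IZD). Penicillin G disks served as control for S. aureus and streptomycin disks for E. coli. Run in duplicate.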

Staphylococcus aureus = test: Antibacterial activity against Staphylococcus aureus assessed as growth inhibition at 200 ug/ml after 24 hrs by paper disk diffusion method; type: functional; settings: read-out: DIZ; in short: as §1
HepG2 = test: Cytotoxicity against human HepG2 cells assessed as inhibition of cell viability after 24 hrs by MTT assay; type: functional, cell-based; settings: HepG2, 24 h
MCF7 = test: Cytotoxicity against human MCF7 cells assessed as inhibition of cell viability after 24 hrs by MTT assay; type: functional, cell-based; settings: MCF7, 24 h
B16 = test: Cytotoxicity against mouse B16 cells assessed as inhibition of cell viability after 24 hrs by MTT assay; type: functional, cell-based; settings: B16, 24 h

SMILES: C=C(C)C(O)CC(OC(=O)/C(C)=C\C)C(=C)[C@H]1[C@H](O)[C@H](OC(=O)/C(C)=C\C)[C@@](C)(O)[C@H](O)[C@@H]1OC(=O)/C=C(\C)CC (some centres not stated)
- zone of inhibition at 200 µg/mL (Escherichia coli): 8 mm
- zone of inhibition at 200 µg/mL (Staphylococcus aureus): 9 mm
- IC50 (HepG2): 71.5 µM
- IC50 (MCF7): 78.9 µM
- IC50 (B16): 39.7 µM

SMILES: C=C(C(CC(O)C(C)(C)OC)OC(=O)/C(C)=C\C)[C@H]1[C@H](OC(=O)/C(C)=C\C)[C@H]2O[C@@]2(C)[C@@H](OC(=O)/C(C)=C\C)[C@H]1OC(C)=O (some centres not stated)
- IC50 (HepG2): 96.6 µM
- IC50 (MCF7): 56.2 µM
- IC50 (B16): 49.6 µM

SMILES: C=C(C(CC(O)C(C)(C)O)OC(=O)/C(C)=C\C)[C@H]1[C@H](OC(=O)/C(C)=C\C)[C@H]2O[C@@]2(C)[C@@H](OC(=O)/C(C)=C\C)[C@H]1OC(C)=O (some centres not stated)
- IC50 (HepG2): 40.8 µM
- IC50 (MCF7): 79.4 µM
- IC50 (B16): 42.5 µM

SMILES: C=C(C1CC(O)C(C)(C)O1)[C@H]1[C@H](OC(=O)/C(C)=C\C)[C@H]2O[C@@]2(C)[C@@H](OC(C)=O)[C@H]1OC(C)=O (some centres not stated)
- zone of inhibition at 200 µg/mL (Escherichia coli): 8 mm
- zone of inhibition at 200 µg/mL (Staphylococcus aureus): 8 mm

SMILES: COc1cccc2c1C(=O)c1c(O)c3c(c(O)c1C2=O)C[C@@](O)(C(=O)CO)C[C@@H]3O[C@H]1C[C@H](N)[C@H](O)[C@H](C)O1 [DOXORUBICIN]
- IC50 (HepG2): 23.2 µM
- IC50 (B16): 17.7 µM

SMILES: CC1(C)S[C@@H]2[C@H](NC(=O)Cc3ccccc3)C(=O)N2[C@H]1C(=O)O [PENICILLIN G]
- zone of inhibition at 200 µg/mL (Staphylococcus aureus): 25 mm

SMILES: CN[C@@H]1[C@H](O[C@H]2[C@H](O[C@H]3[C@H](O)[C@@H](O)[C@H](N=C(N)N)[C@@H](O)[C@@H]3N=C(N)N)O[C@@H](C)[C@]2(O)C=O)O[C@@H](CO)[C@H](O)[C@H]1O [STREPTOMYCIN]
- zone of inhibition at 200 µg/mL (Escherichia coli): 18 mm
